PMC7551138 (Alzheimer's & Dementia : Translational Research & Clinical …, 2020)

Key:
healthy elderly subjects [1] = test: Visual analogue scales; type: in vivo, human; conditions: 22 mg b.i.d. intranasal 7 days; vs placebo, mean (confidence interval)
Method in brief: (§1)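 NeuroCart tests were repeated over time during the 7-day b.i.d. intranasal dosing: eye movements, N-back with 3 working-memory-load conditions, pharmaco-EEG, and 100-mm VAS (Bond and Lader mood/alertness/calmness; nausea). In the 22 mg cohort, EEG at 30 min and 3 h post-dose was dropped. Analysis was mixed-model ANOVA (treatment, time, treatment×time fixed; subject random; baseline covariate), giving LSM difference versus placebo with CI.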

healthy elderly subjects [2] = test: N‐back test; type: in vivo, human; conditions: vs placebo, mean (confidence interval)
Method in brief: as §1

healthy elderly subjects [3] = test: Visual verbal learning test; type: in vivo, human; conditions: for VVLT Delayed word recall correct / VVLT Delayed word recognition RT correct / VVLT Delayed word recognition correct / VVLT Word recall correct 1 / VVLT Word recall correct 2 / VVLT Word recall correct 3: vs placebo, mean (confidence interval)
Method in brief: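 Thirty words were shown repeatedly, with immediate recall after each presentation. After 30 min, delayed recall and recognition among distractor words were tested. This test was not repeated within a day. Analysis was mixed-model ANOVA (treatment, day, treatment×day fixed; subject random), giving LSM difference versus placebo with CI.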

healthy elderly subjects [4] = test: Pharmaco‐electroencephalography; type: in vivo, human; conditions: for EEG Delta Fz‐Cz closed (uV^2/Hz) / EEG Delta Fz‐Cz open (uV^2/Hz) / EEG Delta Pz‐O1 closed (uV^2/Hz) / EEG Delta Pz‐O1 open (uV^2/Hz) / EEG Delta Pz‐O2 closed (uV^2/Hz) / EEG Delta Pz‐O2 open (uV^2/Hz): vs placebo, mean (confidence interval)
Method in brief: as §1

healthy elderly subjects [5] = test: PK‐PD analysis, nonlinear mixed‐effect modeling of adaptive tracking; type: in vivo, human
Method in brief: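 Nonlinear mixed-effects PK-PD modelling used plasma and CSF data from this study plus earlier first-in-human data. Oral comparator data were dose-corrected. […] models linked plasma concentration of the active cleavage product to adaptive tracking, testing direct-effect, turnover and effect-compartment forms. Inter-individual and inter-occasion variability were assessed. Covariates were added stepwise at p<0.01, then removed by backward elimination at p<0.001. Emax and EC50 (mg/L) are given with 95% CI.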

[6] = intranasal 20.0 mg/kg; cited from earlier work
[7] = cited from earlier work
[8] = 5.5 mg b.i.d. intranasal 7 days

COc1ccc2c3c1O[C@H]1C[C@@H](OC(=O)c4ccccc4)C=C[C@@]31CCN(C)C2 [Gln‐1062]
VAS Mood (healthy elderly subjects [1]): −0.68 (−3.66, 2.29) P = 0.6455 mm
N‐back corr‐incorr/total 1 (healthy elderly subjects [2]; [8]): 0.026 (−0.026, 0.078) P = 0.3186
N‐back corr‐incorr/total 2 (healthy elderly subjects [2]; [8]): −0.002 (−0.068, 0.064) P = 0.9575
N‐back mean RT 2 back (healthy elderly subjects [2]; [8]): −45.6 (−99.3, 8.2) P = 0.0944 msec
N‐back corr‐incorr/total 1 (healthy elderly subjects [2]; 11 mg b.i.d. intranasal 7 days): 0.027 (−0.023, 0.076) P = 0.2811
N‐back corr‐incorr/total 2 (healthy elderly subjects [2]; 11 mg b.i.d. intranasal 7 days): −0.016 (−0.081, 0.049) P = 0.6231
N‐back mean RT 1 back (healthy elderly subjects [2]; 11 mg b.i.d. intranasal 7 days): 6.1 (−39.6, 51.8) P = 0.7893 msec
N‐back corr‐incorr/total 1 (healthy elderly subjects [2]; 22 mg b.i.d. intranasal 7 days): 0.020 (−0.029, 0.069) P = 0.4242
N‐back corr‐incorr/total 2 (healthy elderly subjects [2]; 22 mg b.i.d. intranasal 7 days): 0.036 (−0.028, 0.099) P = 0.2661
N‐back mean RT 1 back (healthy elderly subjects [2]; 22 mg b.i.d. intranasal 7 days): −24.4 (−67.1, 18.3) P = 0.2558 msec
N‐back mean RT 2 back (healthy elderly subjects [2]; 22 mg b.i.d. intranasal 7 days): −71.4 (−126.4,−16.3) P = 0.0123 msec
VVLT Delayed word recall correct (healthy elderly subjects [3]; [8]): 0.36 (−2.02, 2.73) P = 0.7624
VVLT Delayed word recognition RT correct (healthy elderly subjects [3]; [8]): −49.93 (−166.97, 67.10) P = 0.3944 msec
VVLT Delayed word recognition correct (healthy elderly subjects [3]; [8]): −2.60 (−6.60, 1.40) P = 0.1967
VVLT Word recall correct 1 (healthy elderly subjects [3]; [8]): 0.36 (−1.31, 2.03) P = 0.6635
VVLT Word recall correct 2 (healthy elderly subjects [3]; [8]): −0.45 (−2.44, 1.55) P = 0.6545
VVLT Word recall correct 3 (healthy elderly subjects [3]; [8]): −0.12 (−2.42, 2.17) P = 0.9136
VVLT Delayed word recall correct (healthy elderly subjects [3]; 11 mg b.i.d. intranasal 7 days): −0.73 (−3.15, 1.70) P = 0.5486
VVLT Delayed word recognition RT correct (healthy elderly subjects [3]; 11 mg b.i.d. intranasal 7 days): −30.91 (−150.24, 88.41) P = 0.6041 msec
VVLT Delayed word recognition correct (healthy elderly subjects [3]; 11 mg b.i.d. intranasal 7 days): −2.19 (−6.24, 1.87) P = 0.2825
VVLT Word recall correct 1 (healthy elderly subjects [3]; 11 mg b.i.d. intranasal 7 days): 0.62 (−1.07, 2.32) P = 0.4608
VVLT Word recall correct 2 (healthy elderly subjects [3]; 11 mg b.i.d. intranasal 7 days): −0.63 (−2.65, 1.40) P = 0.5370
VVLT Word recall correct 3 (healthy elderly subjects [3]; 11 mg b.i.d. intranasal 7 days): −0.89 (−3.23, 1.44) P = 0.4444
VVLT Delayed word recall correct (healthy elderly subjects [3]; 22 mg b.i.d. intranasal 7 days): 0.48 (−1.89, 2.86) P = 0.6838
VVLT Delayed word recognition RT correct (healthy elderly subjects [3]; 22 mg b.i.d. intranasal 7 days): −120.03 (−237.07,−3.00) P = 0.0447 msec
VVLT Delayed word recognition correct (healthy elderly subjects [3]; 22 mg b.i.d. intranasal 7 days): −0.43 (−4.43, 3.57) P = 0.8291
VVLT Word recall correct 1 (healthy elderly subjects [3]; 22 mg b.i.d. intranasal 7 days): −0.12 (−1.79, 1.54) P = 0.8816
VVLT Word recall correct 2 (healthy elderly subjects [3]; 22 mg b.i.d. intranasal 7 days): −0.01 (−2.00, 1.99) P = 0.9959
VVLT Word recall correct 3 (healthy elderly subjects [3]; 22 mg b.i.d. intranasal 7 days): 0.99 (−1.30, 3.29) P = 0.3883
effects on VVLT, eye movements and VAS mood, calmness, alertness and nausea (healthy elderly subjects [3]; compared with placebo): No significant and consistent effects
EEG Delta Fz‐Cz closed (uV^2/Hz) (healthy elderly subjects [4]; [8]): −1.8% (−30.4%, 38.5%) P = 0.9140
EEG Delta Fz‐Cz open (uV^2/Hz) (healthy elderly subjects [4]; [8]): −13.6% (−35.0%, 14.8%) P = 0.3010
EEG Delta Pz‐O1 closed (uV^2/Hz) (healthy elderly subjects [4]; [8]): −3.1% (−36.1%, 46.9%) P = 0.8765
EEG Delta Pz‐O1 open (uV^2/Hz) (healthy elderly subjects [4]; [8]): −12.9% (−39.4%, 25.1%) P = 0.4391
EEG Delta Pz‐O2 closed (uV^2/Hz) (healthy elderly subjects [4]; [8]): −13.4% (−39.2%, 23.5%) P = 0.4151
EEG Delta Pz‐O2 open (uV^2/Hz) (healthy elderly subjects [4]; [8]): 3.1% (−23.8%, 39.4%) P = 0.8382
EEG Delta Fz‐Cz closed (uV^2/Hz) (healthy elderly subjects [4]; 11 mg b.i.d. intranasal 7 days): −14.8% (−37.6%, 16.4%) P = 0.3023
EEG Delta Fz‐Cz open (uV^2/Hz) (healthy elderly subjects [4]; 11 mg b.i.d. intranasal 7 days): −2.5% (−25.2%, 27.0%) P = 0.8435
EEG Delta Pz‐O1 closed (uV^2/Hz) (healthy elderly subjects [4]; 11 mg b.i.d. intranasal 7 days): −12.4% (−41.5%, 31.2%) P = 0.5079
EEG Delta Pz‐O1 open (uV^2/Hz) (healthy elderly subjects [4]; 11 mg b.i.d. intranasal 7 days): −5.4% (−33.6%, 34.6%) P = 0.7474
EEG Delta Pz‐O2 closed (uV^2/Hz) (healthy elderly subjects [4]; 11 mg b.i.d. intranasal 7 days): −0.4% (−28.5%, 38.7%) P = 0.9799
EEG Delta Pz‐O2 open (uV^2/Hz) (healthy elderly subjects [4]; 11 mg b.i.d. intranasal 7 days): 3.7% (−21.2%, 36.6%) P = 0.7851
EEG delta power at the frontal and parietal locations (healthy elderly subjects [4]; 22 mg): significantly decreased
EEG Delta Fz‐Cz closed (uV^2/Hz) (healthy elderly subjects [4]; 22 mg b.i.d. intranasal 7 days): −19.8% (−35.7%,−0.1%) P = 0.0495
EEG Delta Fz‐Cz open (uV^2/Hz) (healthy elderly subjects [4]; 22 mg b.i.d. intranasal 7 days): −30.1% (−48.3%,−5.3%) P = 0.0235
EEG Delta Pz‐O1 closed (uV^2/Hz) (healthy elderly subjects [4]; 22 mg b.i.d. intranasal 7 days): −27.4% (−46.1%,−2.1%) P = 0.0369
EEG Delta Pz‐O1 open (uV^2/Hz) (healthy elderly subjects [4]; 22 mg b.i.d. intranasal 7 days): −29.1% (−45.3%,−8.0%) P = 0.0126
EEG Delta Pz‐O2 closed (uV^2/Hz) (healthy elderly subjects [4]; 22 mg b.i.d. intranasal 7 days): −21.5% (−35.1%, −5.0%) P = 0.0154
EEG Delta Pz‐O2 open (uV^2/Hz) (healthy elderly subjects [4]; 22 mg b.i.d. intranasal 7 days): −16.5% (−33.4%, 4.8%) P = 0.1128
maximum increase (Emax) of adaptive tracking (healthy elderly subjects [5]; direct effect model on galantamine plasma concentration, 95% CI 1.15–5.90): 1.91
concentration resulting in half of the maximum (EC50), adaptive tracking (healthy elderly subjects [5]; galantamine plasma concentration, direct effect model, by drug dosed): 0.0231 µg/mL
blood‐to‐brain ratio [6]: 10.2 mg/kg
tolerability compared with 16 mg oral galantamine and other ChEIs ([7]; 22 mg): better tolerated
sustained attention (adaptive tracking) and verbal memory (VVLT) ([7]; 5.5, 11, 22, 33 and 44 mg): dose‐dependent improvements
